Test results from ChEMBL document CHEMBL4689842, “EUbOPEN Chemogenomics Library wave 1” (2021).

Tested on: Fibroblast
Assay: Multiplex assay against human fibroblast
Type: toxicity, cell-based
Summary of the method: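 Imaging took place on a CQ1 microscope at 37°C and 5% CO2 once compound had been added to live cells stained at seeding with Hoechst33342, BioTracker Green Microtubule Cytoskeleton Dye, MitoTracker Red and Annexin V Alexa Fluor 680. CellPathfinder machine-learning gating classed cells as Hoechst high-intensity objects or normal cells, classed normal cells as having healthy, pyknosed or fragmented nuclei, and classed pyknosed cells as mitotic or apoptotic. Tubulin, mitochondrial-mass and membrane-permeability phenotypes are per cents of the healthy-nucleus cells.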

[1] = 12 h, 1 µM, compound concentration 1 uM, replicate 1
[2] = 12 h, 1 µM, compound concentration 1 uM, replicate 2
[3] = 12 h, 10 µM, compound concentration 10 uM, replicate 1
[4] = 12 h, 10 µM, compound concentration 10 uM, replicate 2
[5] = 24 h, 1 µM, compound concentration 1 uM, replicate 1
[6] = 24 h, 1 µM, compound concentration 1 uM, replicate 2
[7] = 24 h, 10 µM, compound concentration 10 uM, replicate 1
[8] = 24 h, 10 µM, compound concentration 10 uM, replicate 2
[9] = 48 h, 1 µM, compound concentration 1 uM, replicate 1
[10] = 48 h, 1 µM, compound concentration 1 uM, replicate 2
[11] = 48 h, 10 µM, compound concentration 10 uM, replicate 1
[12] = 48 h, 10 µM, compound concentration 10 uM, replicate 2

CC(C)c1noc(N2CCC(COc3ccc(-c4ccc(S(C)(=O)=O)cc4)nc3)CC2)n1 [GSK-1292263]
Population Apoptotic (%) [1]: 65% | Population Fragmented Nuclei (%) [1]: 28% | Population Healthy Nuclei (%) [1]: 45% | Population Hoechst High Intensity Objects (%) [1]: 12% | Population Membrane Permeable-Phenotype (%) [1]: 21% | Population Mitochondria Different-Phenotype (%) [1]: 15% | Population Mitotic Cells (%) [1]: 34% | Population Normal (%) [1]: 87% | Population Pyknosed Nuclei (%) [1]: 25% | Population Tubulin-Different-Phenotype (%) [1]: 49% | Total Cell Count [1]: 128 | Population Apoptotic (%) [2]: 50% | Population Fragmented Nuclei (%) [2]: 12% | Population Healthy Nuclei (%) [2]: 85% | Population Hoechst High Intensity Objects (%) [2]: 2% | Population Membrane Permeable-Phenotype (%) [2]: 3% | Population Mitochondria Different-Phenotype (%) [2]: 4% | Population Mitotic Cells (%) [2]: 50% | Population Normal (%) [2]: 97% | Population Pyknosed Nuclei (%) [2]: 2% | Population Tubulin-Different-Phenotype (%) [2]: 9% | Total Cell Count [2]: 89 | Population Apoptotic (%) [3]: 52% | Population Fragmented Nuclei (%) [3]: 21% | Population Healthy Nuclei (%) [3]: 45% | Population Hoechst High Intensity Objects (%) [3]: 5% | Population Membrane Permeable-Phenotype (%) [3]: 24% | Population Mitochondria Different-Phenotype (%) [3]: 5% | Population Mitotic Cells (%) [3]: 48% | Population Normal (%) [3]: 94% | Population Pyknosed Nuclei (%) [3]: 33% | Population Tubulin-Different-Phenotype (%) [3]: 49% | Total Cell Count [3]: 160 | Population Apoptotic (%) [4]: 42% | Population Fragmented Nuclei (%) [4]: 5% | Population Healthy Nuclei (%) [4]: 83% | Population Membrane Permeable-Phenotype (%) [4]: 3% | Population Mitochondria Different-Phenotype (%) [4]: 10% | Population Mitotic Cells (%) [4]: 57% | Population Pyknosed Nuclei (%) [4]: 10% | Population Tubulin-Different-Phenotype (%) [4]: 15% | Total Cell Count [4]: 76 | Population Apoptotic (%) [5]: 38% | Population Fragmented Nuclei (%) [5]: 27% | Population Healthy Nuclei (%) [5]: 39% | Population Hoechst High Intensity Objects (%) [5]: 8% | Population Membrane Permeable-Phenotype (%) [5]: 39% | Population Mitochondria Different-Phenotype (%) [5]: 12% | Population Mitotic Cells (%) [5]: 61% | Population Normal (%) [5]: 91% | Population Pyknosed Nuclei (%) [5]: 33% | Population Tubulin-Different-Phenotype (%) [5]: 75% | Total Cell Count [5]: 112 | Population Apoptotic (%) [6]: 0% | Population Fragmented Nuclei (%) [6]: 14% | Population Healthy Nuclei (%) [6]: 83% | Population Hoechst High Intensity Objects (%) [6]: 2% | Population Membrane Permeable-Phenotype (%) [6]: 2% | Population Mitochondria Different-Phenotype (%) [6]: 10% | Population Mitotic Cells (%) [6]: 100% | Population Normal (%) [6]: 97% | Population Pyknosed Nuclei (%) [6]: 2% | Population Tubulin-Different-Phenotype (%) [6]: 13% | Total Cell Count [6]: 103 | Population Apoptotic (%) [7]: 52% | Population Fragmented Nuclei (%) [7]: 20% | Population Healthy Nuclei (%) [7]: 45% | Population Hoechst High Intensity Objects (%) [7]: 10% | Population Membrane Permeable-Phenotype (%) [7]: 23% | Population Mitochondria Different-Phenotype (%) [7]: 4% | Population Mitotic Cells (%) [7]: 47% | Population Normal (%) [7]: 89% | Population Pyknosed Nuclei (%) [7]: 34% | Population Tubulin-Different-Phenotype (%) [7]: 70% | Total Cell Count [7]: 178 | Population Apoptotic (%) [8]: 36% | Population Fragmented Nuclei (%) [8]: 7% | Population Healthy Nuclei (%) [8]: 79% | Population Hoechst High Intensity Objects (%) [8]: 4% | Population Membrane Permeable-Phenotype (%) [8]: 7% | Population Mitochondria Different-Phenotype (%) [8]: 12% | Population Mitotic Cells (%) [8]: 63% | Population Normal (%) [8]: 95% | Population Pyknosed Nuclei (%) [8]: 13% | Population Tubulin-Different-Phenotype (%) [8]: 7% | Total Cell Count [8]: 91 | Population Apoptotic (%) [9]: 35% | Population Fragmented Nuclei (%) [9]: 29% | Population Healthy Nuclei (%) [9]: 54% | Population Hoechst High Intensity Objects (%) [9]: 12% | Population Membrane Permeable-Phenotype (%) [9]: 33% | Population Mitochondria Different-Phenotype (%) [9]: 8% | Population Mitotic Cells (%) [9]: 64% | Population Normal (%) [9]: 88% | Population Pyknosed Nuclei (%) [9]: 15% | Population Tubulin-Different-Phenotype (%) [9]: 50% | Total Cell Count [9]: 100 | Population Apoptotic (%) [10]: 0% | Population Fragmented Nuclei (%) [10]: 26% | Population Healthy Nuclei (%) [10]: 73% | Population Hoechst High Intensity Objects (%) [10]: 8% | Population Membrane Permeable-Phenotype (%) [10]: 21% | Population Mitochondria Different-Phenotype (%) [10]: 2% | Population Mitotic Cells (%) [10]: 0% | Population Normal (%) [10]: 91% | Population Pyknosed Nuclei (%) [10]: 0% | Population Tubulin-Different-Phenotype (%) [10]: 48% | Total Cell Count [10]: 70 | Population Apoptotic (%) [11]: 44% | Population Fragmented Nuclei (%) [11]: 27% | Population Healthy Nuclei (%) [11]: 54% | Population Hoechst High Intensity Objects (%) [11]: 14% | Population Membrane Permeable-Phenotype (%) [11]: 29% | Population Mitochondria Different-Phenotype (%) [11]: 4% | Population Mitotic Cells (%) [11]: 55% | Population Normal (%) [11]: 85% | Population Pyknosed Nuclei (%) [11]: 18% | Population Tubulin-Different-Phenotype (%) [11]: 69% | Total Cell Count [11]: 184 | Population Apoptotic (%) [12]: 66% | Population Fragmented Nuclei (%) [12]: 21% | Population Healthy Nuclei (%) [12]: 74% | Population Hoechst High Intensity Objects (%) [12]: 9% | Population Membrane Permeable-Phenotype (%) [12]: 28% | Population Mitochondria Different-Phenotype (%) [12]: 0% | Population Mitotic Cells (%) [12]: 33% | Population Normal (%) [12]: 90% | Population Pyknosed Nuclei (%) [12]: 4% | Population Tubulin-Different-Phenotype (%) [12]: 59% | Total Cell Count [12]: 77
